Assay results as given in PMC6136361 (Journal of Enzyme Inhibition and Medicinal Chemistry, 2018).
Where “and” joins values, the source holds several entries; their conditions need not be identical. Identical values can stand only once. Like-named read-outs stand apart in the source and are kept apart here.

Assays:
HepG-2 cells [1] = test: Cytotoxicity, Sulforhodamine-B; assay type: cell-based, human; details: for IC50: Homo sapiens
HCT-116 cells = test: Cytotoxicity, Sulforhodamine-B; assay type: cell-based; details: Homo sapiens
How it was run: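 SRB viability: cells seeded at 5 × 10^4–10^5/well and left to attach 24 h. Test compound (DMSO, diluted in saline) at 0.001–100 µM for 48 h, four wells per concentration; vehicle-only controls. Fixed cold 50% TCA 1 h at 4 °C, stained 0.4% SRB in 1% acetic acid 30 min, dye solubilised in 10 mM tris base pH 10.5, OD 564 nm. Survival fraction = OD treated/OD control; IC50 from survival-concentration plot; repeated three times.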

VEGFR-2 = VEGFR-2 (Homo sapiens, UniProt P35968); test: biochemical; assay type: biochemical
Sequence of VEGFR-2 (P35968 20-1356): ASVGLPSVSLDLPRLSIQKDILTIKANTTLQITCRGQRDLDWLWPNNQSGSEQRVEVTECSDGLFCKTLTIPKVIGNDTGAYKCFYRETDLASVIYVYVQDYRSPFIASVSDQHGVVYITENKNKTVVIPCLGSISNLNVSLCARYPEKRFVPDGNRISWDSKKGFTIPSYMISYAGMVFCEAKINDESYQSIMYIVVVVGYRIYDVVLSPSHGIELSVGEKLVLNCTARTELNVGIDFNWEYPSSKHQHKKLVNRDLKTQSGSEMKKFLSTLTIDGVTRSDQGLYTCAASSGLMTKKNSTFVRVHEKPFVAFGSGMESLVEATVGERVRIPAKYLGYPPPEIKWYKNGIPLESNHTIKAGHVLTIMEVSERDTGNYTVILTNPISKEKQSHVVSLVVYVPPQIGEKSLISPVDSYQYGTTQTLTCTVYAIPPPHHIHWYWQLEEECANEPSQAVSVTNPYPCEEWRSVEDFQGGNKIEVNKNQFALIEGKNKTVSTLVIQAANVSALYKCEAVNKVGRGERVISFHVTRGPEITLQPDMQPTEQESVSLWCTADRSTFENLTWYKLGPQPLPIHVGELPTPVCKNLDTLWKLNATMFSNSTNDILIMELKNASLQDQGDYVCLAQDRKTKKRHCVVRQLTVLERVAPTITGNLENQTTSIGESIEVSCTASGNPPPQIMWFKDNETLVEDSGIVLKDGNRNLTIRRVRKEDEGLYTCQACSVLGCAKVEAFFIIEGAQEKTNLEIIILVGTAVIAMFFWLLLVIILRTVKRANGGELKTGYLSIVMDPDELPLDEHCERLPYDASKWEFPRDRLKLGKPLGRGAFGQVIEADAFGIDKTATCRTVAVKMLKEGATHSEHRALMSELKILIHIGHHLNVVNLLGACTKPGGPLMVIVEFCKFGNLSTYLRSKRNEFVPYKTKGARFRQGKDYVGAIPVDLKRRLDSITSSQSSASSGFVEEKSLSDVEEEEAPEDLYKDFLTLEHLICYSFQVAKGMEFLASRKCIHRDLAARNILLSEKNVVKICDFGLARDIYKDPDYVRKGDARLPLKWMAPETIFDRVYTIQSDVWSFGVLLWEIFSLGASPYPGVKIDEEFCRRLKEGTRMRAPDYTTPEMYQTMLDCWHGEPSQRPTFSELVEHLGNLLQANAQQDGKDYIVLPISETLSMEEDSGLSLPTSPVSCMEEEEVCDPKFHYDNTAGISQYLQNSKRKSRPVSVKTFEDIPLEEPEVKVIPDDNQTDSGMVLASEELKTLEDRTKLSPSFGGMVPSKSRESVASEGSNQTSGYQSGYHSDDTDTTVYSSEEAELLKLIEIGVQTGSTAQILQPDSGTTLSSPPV

HepG-2 cells [2] = test: DNA-flow cytometry cell cycle analysis; assay type: cell-based, human; details: HepG-2, at IC50, 24 h; for apoptotic sub-G1 cell population: control 0.10%
How it was run: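 HepG-2 cells exposed to test compound for 24 h, with an untreated control. Cells washed twice in ice-cold PBS, pelleted, fixed in ice-cold 70% ethanol, treated with 0.1 mg/mL RNase and stained with propidium iodide. DNA content measured by flow cytometry to give cell-cycle phase distribution. Fold change versus control; mean ± SEM, n = 4, one-way ANOVA with Tukey test.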

β-tubulin = β-tubulin (Homo sapiens, UniProt P07437); test: β-tubulin polymerization inhibition assay; assay type: cell-based; details: for %β-TUB polymerization inhibition: at their IC50 values on HepG-2 cells; for β-tubulin polymerization inhibition: at their IC50 values, HepG-2 cells
Sequence of β-tubulin (P07437 whole entry): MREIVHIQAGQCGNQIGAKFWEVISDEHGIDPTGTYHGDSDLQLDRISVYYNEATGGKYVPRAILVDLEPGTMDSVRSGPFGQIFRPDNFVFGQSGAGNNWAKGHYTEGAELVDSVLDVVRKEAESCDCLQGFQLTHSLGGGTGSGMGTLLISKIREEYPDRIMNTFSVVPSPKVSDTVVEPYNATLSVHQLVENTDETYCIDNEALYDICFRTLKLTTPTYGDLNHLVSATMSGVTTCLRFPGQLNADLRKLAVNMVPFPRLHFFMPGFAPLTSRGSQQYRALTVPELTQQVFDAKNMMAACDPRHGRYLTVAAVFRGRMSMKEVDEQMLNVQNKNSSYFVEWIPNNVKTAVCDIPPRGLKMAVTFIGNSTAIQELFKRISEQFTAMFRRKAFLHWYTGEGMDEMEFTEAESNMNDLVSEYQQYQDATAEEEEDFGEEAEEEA
Sequence of β-tubulin (P68363 whole entry partner): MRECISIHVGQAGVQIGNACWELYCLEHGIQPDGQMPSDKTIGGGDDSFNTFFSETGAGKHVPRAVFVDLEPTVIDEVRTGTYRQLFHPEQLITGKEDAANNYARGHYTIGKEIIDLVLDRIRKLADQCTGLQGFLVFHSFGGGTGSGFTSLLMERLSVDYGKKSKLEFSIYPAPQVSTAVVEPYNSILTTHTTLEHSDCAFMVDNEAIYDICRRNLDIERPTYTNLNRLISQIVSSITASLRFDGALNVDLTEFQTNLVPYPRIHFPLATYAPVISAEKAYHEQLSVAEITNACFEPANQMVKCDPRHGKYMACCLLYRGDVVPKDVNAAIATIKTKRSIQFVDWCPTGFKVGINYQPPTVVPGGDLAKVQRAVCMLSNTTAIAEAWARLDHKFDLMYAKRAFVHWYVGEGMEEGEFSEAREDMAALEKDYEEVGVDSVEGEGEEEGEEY

Bcl-2 = test: ELISA immunoassay of Bcl-2 level in HepG-2 cells; assay type: cell-based, human; details: HepG-2, at IC50, 24 h
caspase-3 = test: ELISA immunoassay of active caspase-3 level in HepG-2 cells; assay type: cell-based, human; details: HepG-2, at IC50, 24 h
Bax = test: ELISA immunoassay of Bax level in HepG-2 cells; assay type: cell-based, human; details: for Bax level, fold increase compared to the control: HepG-2, at IC50, 24 h
p53 = test: ELISA immunoassay of p53 level in HepG-2 cells; assay type: cell-based, human; details: HepG-2, at IC50, 24 h
HepG-2 cells [3] = test: FITC-annexin V / PI staining for apoptosis; assay type: cell-based, human; details: HepG-2, at IC50, 24 h; for late apoptotic cells percentage (Q2): control 0.34%
caspase-7 = test: ELISA immunoassay of active caspase-7 level in HepG-2 cells; assay type: cell-based, human; details: HepG-2, at IC50, 24 h
[4] = HepG2, 48 h, read-out: IC50 HepG-2
[5] = HepG2, read-out: Experimental cytotoxicity pIC50 (converted)
[6] = HCT-116, 48 h, read-out: IC50 HCT-116

SMILES	IC50 (HepG-2 cells [1]; [4])	IC50 (HepG-2 cells [1]; [5])	IC50 (HepG-2 cells [1]; HepG2, read-out: HepG-2 IC50)	IC50 (HCT-116 cells; [6])	IC50 (VEGFR-2)	other results
COc1ccc(NC(=O)c2c(Nc3ccccc3)sc(C#N)c2NC(=O)CNc2ccc(Br)cc2)cc1 [Compound 6, 4-[2-(4-Bromophenyl)amino-acetamido]-5-cyano-N-(4-methoxyphenyl)-2-phenylaminothiophene-3-carboxamide]	3.51 ± 0.22 µM	3.5 µM	3.51 µM	3.13 ± 0.21 µM	0.93 ± 0.19 µM	–
COc1ccc(C=NNC(=O)c2sc(Nc3ccccc3)c(C(=O)Nc3ccc(OC)cc3)c2NC(C)=O)cc1 [Compound 20, 4-Acetamido-5-[2-(4-methoxybenzylidene)hydrazinocarbonyl] -N-(4-methoxyphenyl)-2-(phenylamino)thiophene-3-carboxamide]	4.96 ± 0.45 µM	8.7 µM	4.96 µM	3.12 ± 0.31 µM	1.71 ± 0.21 µM	–
COc1ccc(NC(=O)c2c(Nc3ccccc3)sc(C#N)c2NC(=O)CNc2ccc(OC)c(OC)c2)cc1 [Compound 13, 5-Cyano-N-(4-methoxyphenyl)-4-[2-(3,4-dimethoxyphenyl)amino-acetamido]-2-phenylaminothiophene-3-carboxamide]	15.2 ± 1.62 µM	15.2 µM	–	10.3 ± 1.31 µM	–	–
COc1ccc(NC(=O)c2c(Nc3ccccc3)sc(C(=O)NN=Cc3ccc(Cl)cc3)c2NC(C)=O)cc1 [Compound 17, 4-Acetamido-5-[2-(4-chlorobenzylidene)hydrazinocarbonyl]-N-(4-methoxyphenyl)-2-phenylaminothiophene-3-carboxamide]	9.5 ± 0.86 µM	9.5 µM	9.5 µM	9.24 ± 1.02 µM	5.91 ± 0.23 µM	–
COc1ccc(NC(=O)c2c(Nc3ccccc3)sc(C#N)c2NC(=O)CNc2ccc(C)cc2)cc1 [Compound 7, 5-Cyano-N-(4-methoxyphenyl)-2-phenylamino-4-[2-(4-methylphenyl)amino-acetamido]thiophene-3-carboxamide]	24.3 ± 1.96 µM	24 µM	–	18.4 ± 1.23 µM	–	–
COc1ccc(NC(=O)c2c(Nc3ccccc3)sc(C(=O)NN=Cc3ccc(Br)cc3)c2NC(C)=O)cc1 [Compound 18, 4-Acetamido-5-[2-(4-bromobenzylidene)hydrazinocarbonyl]-N-(4-methoxyphenyl)-2-phenylaminothiophene-3-carboxamide]	10.1 ± 1.12 µM	10.4 µM	–	7.41 ± 0.62 µM	–	–
COc1ccc(NCC(=O)Nc2c(C#N)sc(Nc3ccccc3)c2C(=O)Nc2ccc(OC)cc2)cc1 [Compound 9, 5-Cyano-N-(4-methoxyphenyl)-4-[2-(4-methoxyphenyl)amino-acetamido]-2-phenylaminothiophene-3-carboxamide]	14.3 ± 1.23 µM	14 µM	–	21.4 ± 1.92 µM	–	–
COc1ccc(NC(=O)c2c(Nc3ccccc3)sc(C#N)c2NC(=O)CNc2ccccc2)cc1 [Compound 4, 5-Cyano-N-(4-methoxyphenyl)-2-phenylamino-4-(2-phenylamino-acetamido)thiophene-3-carboxamide]	74.3 ± 5.98 µM	–	–	64.1 ± 7.51 µM	–	–
COc1ccc(NC(=O)c2c(Nc3ccccc3)sc(C#N)c2NC(=O)CNc2ccccc2[N+](=O)[O-])cc1 [Compound 12, 5-Cyano-N-(4-methoxyphenyl)-4-[2-(2-nitrophenyl)amino-acetamido]-2-phenylaminothiophene-3-carboxamide]	43.3 ± 4.23 µM	–	–	60.1 ± 7.41 µM	–	–
COc1ccc(NC(=O)c2c(Nc3ccccc3)sc(C(=O)NN=Cc3ccccc3)c2NC(C)=O)cc1 [Compound 16, 4-Acetamido-5-(2-benzylidenehydrazinocarbonyl)-N-(4-methoxyphenyl)-2-phenylaminothiophene-3-carboxamide]	21.4 ± 2.91 µM	21 µM	–	19.2 ± 1.46 µM	–	–
COc1ccc(NC(=O)c2c(Nc3ccccc3)sc(C(=O)NN=Cc3cc(OC)c(OC)c(OC)c3)c2NC(C)=O)cc1 [Compound 23, 4-Acetamido-N-(p-methoxyphenyl)-2-phenylamino-5-[2-(3,4,5-trimethoxybenzylidene)hydrazinocarbonyl]thiophene-3-carboxamide]	10.82 ± 0.065 µM	5.1 µM	10.8 µM	6.46 ± 0.49 µM	5.21 ± 0.32 µM	–
CNC(=O)c1cc(Oc2ccc(NC(=O)Nc3ccc(Cl)c(C(F)(F)F)c3)cc2)ccn1 [Sorafenib, reference compound]	–	–	4.43 µM	–	–	IC50 (HCT-116 cells; HCT-116, read-out: IC50 against HCT-116 cells): 3.22 µM
COc1ccc(NC(=O)c2c(Nc3ccccc3)sc(C#N)c2NC(=O)CNc2ccc([N+](=O)[O-])cc2)cc1 [Compound 10, 5-Cyano-N-(4-methoxyphenyl)-4-[2-(4-nitrophenyl)aminoacetamido]-2-phenylaminothiophene-3-carboxamide]	9.71 ± 0.86 µM	9.7 µM	9.71 µM	5.12 ± 0.42 µM	3.92 ± 0.16 µM	–
COc1ccc(NC(=O)c2c(Nc3ccccc3)sc(C#N)c2NC(=O)CNc2ccc(O)cc2)cc1 [Compound 8, 5-Cyano-N-(4-methoxyphenyl)-4-[2-(4-hydroxyphenyl)amino-acetamido]-2-phenylaminothiophene-3-carboxamide]	10.4 ± 1.08 µM	10.4 µM	–	16.2 ± 1.52 µM	–	–
COc1ccc(NC(=O)c2c(Nc3ccccc3)sc(C#N)c2NC(=O)CNc2ccc(Cl)cc2)cc1 [Compound 5, 4-[2-(4-Chlorophenyl)aminoacetamido]-5-cyano-N-(4-methoxyphenyl)-2-phenylaminothiophene-3-carboxamide]	1.92 ± 0.12 µM	–	1.92 µM	7.83 ± 0.61 µM	–	fold higher cytotoxicity than Sorafenib (HepG-2 cells [1]; HepG-2 cells): 2.31 fold and 2.3 fold; G2/M arrest, fold increase compared to the control (HepG-2 cells [2]): about 2 fold; apoptotic sub-G1 cell population (HepG-2 cells [2]): 8.23%; %β-TUB polymerization inhibition (β-tubulin): 72.61 ± 0.14%; β-tubulin polymerization inhibition (β-tubulin): 72% and 73%; Bcl-2 level, fold decrease compared to the control (Bcl-2): 2.2 fold; caspase-3 level, fold increase compared to the control (caspase-3): about 11.2 fold; Bax/Bcl-2 ratio, fold elevation compared to the control (Bax; HepG-2, at IC50): 30 fold; Bax level, fold increase compared to the control (Bax): 6.6 fold; p53 protein level, fold increase compared with the control (p53): about 3.4 fold; fold more potent than Sorafenib against VEGFR-2 (VEGFR-2): 4 fold; early apoptosis fold increase vs control (HepG-2 cells [3]): 8 fold; late apoptosis fold increase vs control (HepG-2 cells [3]): 23 fold; late apoptotic cells percentage (Q2) (HepG-2 cells [3]): 7.85%; early apoptotic cells percentage (Q4) (HepG-2 cells [3]; control 0.72%): 5.47%; caspase-7 level, fold increase compared to the control (caspase-7): ~6.9 fold
COc1ccc(NC(=O)c2c(Nc3ccccc3)sc(C(=O)NN=Cc3ccc(C)cc3)c2NC(C)=O)cc1 [Compound 19, 4-Acetamido-5-[2-(4-methylbenzylidene)hydrazinocarbonyl]-N-(4-methoxyphenyl)-2-phenylaminothiophene-3-carboxamide]	12.2 ± 1.31 µM	12.2 µM	–	21.4 ± 1.82 µM	–	–
COc1ccc(NC(=O)c2c(Nc3ccccc3)sc(C#N)c2NC(=O)CNc2ccccc2Cl)cc1 [Compound 11, 5-Cyano-N-(4-methoxyphenyl)-4-[2-(2-chlorophenyl)aminoacetamido]-2-phenylaminothiophene-3-carboxamide]	31.3 ± 3.61 µM	–	–	52.2 ± 5.54 µM	–	–
COc1ccc(NC(=O)c2c(Nc3ccccc3)sc(C(=O)NN=Cc3ccc(OC)c(O)c3)c2NC(C)=O)cc1 [Compound 21, 4-Acetamido-5-[2-(3-hydroxy-4-methoxybenzylidene) hydrazinocarbonyl]-N-(4-methoxyphenyl)-2-phenylaminothiophene-3-carboxamide]	2.61 ± 0.12 µM	–	2.61 µM	4.32 ± 0.11 µM	1.29 ± 0.13 µM	G2/M arrest, fold increase compared to the control (HepG-2 cells [2]): ~1.9 fold; apoptotic sub-G1 cell population (HepG-2 cells [2]): 6.07%; %β-TUB polymerization inhibition (β-tubulin): 85.95 ± 0.21%; β-tubulin polymerization inhibition (β-tubulin): 86%; Bcl-2 level, fold decrease compared to the control (Bcl-2): 2.5 fold; caspase-3 level, fold increase compared to the control (caspase-3): 9.2 fold; Bax level, fold increase compared to the control (Bax): 11.8 fold; p53 protein level, fold increase compared with the control (p53): ~1.7 fold; early apoptosis fold increase vs control (HepG-2 cells [3]): 6 fold; late apoptosis fold increase vs control (HepG-2 cells [3]): 21 fold; late apoptotic cells percentage (Q2) (HepG-2 cells [3]): 7.2%; caspase-7 level, fold increase compared to the control (caspase-7): 5.9 fold
